Active and inactive are the calls of the source. The calls are words filed in the database; no cut-off is given here.
Key:
[1] = molecular target: T1, Muscarinic acetylcholine receptor M1 (Homo sapiens) (UniProt P11229); assay: Agonist activity at human muscarinic M1 receptor expressed in CHO cells assessed as inflection point for increase of EC20 of acetylcholine-induced calcium mobilization by FLIPR assay; type: functional, cell-based
T1 sequence (whole entry): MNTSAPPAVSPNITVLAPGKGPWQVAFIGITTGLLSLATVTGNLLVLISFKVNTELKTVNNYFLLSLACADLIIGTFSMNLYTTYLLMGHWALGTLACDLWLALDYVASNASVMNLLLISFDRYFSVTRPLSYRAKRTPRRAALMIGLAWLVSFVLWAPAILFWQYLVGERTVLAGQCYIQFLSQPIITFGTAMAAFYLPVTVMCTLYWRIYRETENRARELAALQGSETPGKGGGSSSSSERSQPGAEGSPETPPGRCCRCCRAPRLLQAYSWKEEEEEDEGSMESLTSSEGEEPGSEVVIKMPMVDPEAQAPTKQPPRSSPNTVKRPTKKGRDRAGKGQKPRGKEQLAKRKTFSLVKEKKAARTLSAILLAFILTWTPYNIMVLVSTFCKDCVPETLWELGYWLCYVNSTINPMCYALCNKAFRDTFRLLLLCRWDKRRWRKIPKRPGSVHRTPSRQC
Procedure, shortened: (§1)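 Potency given as inflection point (IP); percent max is the response to compound plus EC20 acetylcholine relative to the maximal acetylcholine effect. Values averaged from at least two experiments; interassay variability ±30% for IP.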

[2] = molecular target: T1, Muscarinic acetylcholine receptor M1 (Homo sapiens); assay: Agonist activity at human muscarinic M1 receptor expressed in CHO cells assessed as increase in EC20 of concentration acetylcholine-induced calcium mobilization by FLIPR assay relative to acetylcholine; type: functional, cell-based; procedure, shortened: as §1
Mus musculus = assay: Inhibition of scopolamine-induced memory impairment in ip dosed mouse relative to control; type: functional, organism-based
Procedure, shortened: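 Mouse contextual fear conditioning (episodic memory model): scopolamine given before exposure to a novel environment to block the new association. Test compound dosed ip at three doses; reversal judged against scopolamine-alone mice. Plasma levels sampled at the 3 mpk dose.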

[3] = Apparent permeability of the compound; conditions: not told
Plasma = assay: Drug levell in Sprague-Dawley rat plasma at 10 mg/kg, po; conditions: read-out: Cp, in vivo
Brain = assay: Drug level in Sprague-Dawley rat brain at 10 mg/kg, po; conditions: read-out: Drug uptake, in vivo
Cerebrospinal fluid = assay: Drug level in Sprague-Dawley rat CSF at 10 mg/kg, po; conditions: read-out: Drug uptake, in vivo
[4] = Ratio of drug levell in brain to plasma in Sprague-Dawley rat at 10 mg/kg, po

Row | SMILES | Activity [1] [nM] | Activity [2] [%] | further results
1 | O=C(O)c1cn(Cc2ccc(-c3ccc(F)cc3)cn2)c2c(c1=O)C(O)CCC2 (stereo not drawn) | 1100 |  | 
2 | O=C(O)c1cn(Cc2ccc(-c3ccccc3)cc2)c2c(c1=O)CCC2 | 810 | 99 | 
3 | COc1cccc(-c2ccc(Cn3cc(C(=O)O)c(=O)c4c3CCCC4O)cc2)c1 (stereo not drawn) | 410 |  | 
4 | O=C(O)c1cn(Cc2ccc(-c3ccc(F)nc3)cc2)c2c(c1=O)C(O)CCC2 (stereo not drawn) | 14800 |  | 
5 | O=C(O)c1cn(Cc2ccc(-c3ccccc3)cc2)c2c(c1=O)CCCC2O (stereo not drawn) | 8190 | 59 | 
6 | O=C(O)c1cn(Cc2ccc(-c3ccccc3)cc2)c2c(c1=O)C(=O)CCC2 | 800 | 94 | 
7 | O=C(O)c1cn(Cc2ccc(-c3cccc(Cl)c3)cc2)c2c(c1=O)C(O)CCC2 (stereo not drawn) | 340 |  | 
8 | O=C(O)c1cn(Cc2ccc(-c3ccccc3Cl)cc2)c2c(c1=O)C(O)CCC2 (stereo not drawn) | 1400 |  | 
9 | COC1CCCc2c1c(=O)c(C(=O)O)cn2Cc1ccc(-c2ccccc2)cc1 (stereo not drawn) | 1100 | 90 | 
10 | O=C(O)c1cn(Cc2ccc(-c3ccc(Cl)cc3)cc2)c2c(c1=O)C(O)CCC2 (stereo not drawn) | 340 |  | 
11 | O=C(O)c1cn(Cc2ccc(-c3ccsc3)cc2)c2c(c1=O)C(O)CCC2 (stereo not drawn) | 2640 |  | 

Now from value to compound, other results behind:

Row | Activity [1] [nM] | Activity [2] [%] | SMILES | further results
12 | 751 | 91 | O=C(O)c1cn(Cc2ccc(-c3ccccc3)cc2)c2c(c1=O)CCCC2 | 
13 |  | 99 | O=C(O)c1cn(Cc2ccc(-c3ccccc3)cc2)c2c(c1=O)C(O)CCC2 (stereo not drawn) | inhibition (Mus musculus): Active
14 | 750 |  | O=C(O)c1cn(Cc2ccc(-c3ccoc3)cc2)c2c(c1=O)C(O)CCC2 (stereo not drawn) | 
15 | 1390 |  | COc1ccc(-c2ccc(Cn3cc(C(=O)O)c(=O)c4c3CCCC4O)cc2)cc1 (stereo not drawn) | 
16 | 4890 | 70 | O=C(O)c1cn(Cc2ccc(-c3ccccc3)cc2)c2c(c1=O)CCCC2=O | 
17 | 2420 |  | Nc1ccc(-c2ccc(Cn3cc(C(=O)O)c(=O)c4c3CCCC4O)cc2)cn1 (stereo not drawn) | 
18 | 420 |  | Nc1cccc(-c2ccc(Cn3cc(C(=O)O)c(=O)c4c3CCCC4O)nc2)c1 (stereo not drawn) | 
19 | 1370 |  | O=C(O)c1cn(Cc2ccc(-n3cccn3)cc2)c2c(c1=O)C(O)CCC2 (stereo not drawn) | 
20 | 320 |  | COc1ccc(-c2ccc(Cn3cc(C(=O)O)c(=O)c4c3CCCC4O)cc2)cn1 (stereo not drawn) | 
21 | 908 |  | Cn1cc(-c2ccc(Cn3cc(C(=O)O)c(=O)c4c3CCCC4O)cc2)cn1 (stereo not drawn) | Papp [3]: 19 ×10⁻⁶ cm/s; concentration (Plasma): 26700 nM; concentration (Brain): 368 nM; concentration (Cerebrospinal fluid): 110 nM; Kp [4]: 0.01
22 | 3100 |  | COc1ccccc1-c1ccc(Cn2cc(C(=O)O)c(=O)c3c2CCCC3O)cc1 (stereo not drawn) | 
23 | 212 | 92 | O=C(O)c1cn(Cc2ccc(-c3ccccc3)cc2)c2ccccc2c1=O | 
24 | 1100 |  | CN(C)c1ccc(-c2ccc(Cn3cc(C(=O)O)c(=O)c4c3CCCC4O)cc2)cn1 (stereo not drawn) | 
25 | 2500 |  | O=C(O)c1cn(Cc2ccc(-n3ccnc3)cc2)c2c(c1=O)C(O)CCC2 (stereo not drawn) | 
